FGF22 binding – shifts melting point of recombinant human FGF22; activity (Tm shift, normalised), % at 9.99 µM; Q9HCT0; recombinant FGF22 thermal shift, SYPRO orange fluorescence; percent of sucrose octasulfate shift, DMSO zero; actives 1.5% (n = 340,000);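 active = mean Tm shift, scaled 0 neutral to 100 positive control, at about 1.3% or above, every replicate too, limit read from the data; inconclusive = no clear call, values can overlap the other calls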
Target sequence (Q9HCT0 whole entry, looked up): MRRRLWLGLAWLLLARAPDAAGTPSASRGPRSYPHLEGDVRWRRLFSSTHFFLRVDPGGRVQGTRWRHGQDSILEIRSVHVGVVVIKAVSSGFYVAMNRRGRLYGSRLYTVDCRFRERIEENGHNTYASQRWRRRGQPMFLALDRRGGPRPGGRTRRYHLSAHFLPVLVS
S100A4 MyoIIA – S100A4-myosin IIA interaction inhibition; P26447; S100A4/TAMRA-MyoIIA peptide fluorescence polarization; inhibition, % at 10.7 µM; actives 0.14% (n = 360,000); AID 652163;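 active = mean inhibition of at least 70% across replicates, with every replicate also reaching that level; inconclusive = mean inhibition reaches 70% but some replicates fall short; inactive = mean inhibition below 70%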
Target sequence (P26447 whole entry, looked up): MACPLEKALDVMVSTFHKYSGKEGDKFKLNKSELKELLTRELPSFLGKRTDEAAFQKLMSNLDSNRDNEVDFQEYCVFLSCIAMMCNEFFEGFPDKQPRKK
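Compound dosing: one dose per compound; test system: human S100A4 monomer with TAMRA-labelled myosin IIA peptide; probe or stimulus: TAMRA-labelled myosin IIA heavy-chain peptide probe, 5 nM; medium: HEPES buffer with Ca2+, pH 7.2; schedule: 5 min incubation before reading; benchmarks: neutral control DMSO, positive control TFP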
SIRT5 inh – blocks human SIRT5 desuccinylation of peptide; inhibition, % at 15 µM; Purified SirT5, succinyl-peptide AMC, trypsin-coupled fluorescence; actives 1.1% (n = 330,000); Q9NXA8; in the data active = inhibition above about 15%; inconclusive = no clear call, values can overlap the other calls
Target sequence (Q9NXA8 whole entry, looked up): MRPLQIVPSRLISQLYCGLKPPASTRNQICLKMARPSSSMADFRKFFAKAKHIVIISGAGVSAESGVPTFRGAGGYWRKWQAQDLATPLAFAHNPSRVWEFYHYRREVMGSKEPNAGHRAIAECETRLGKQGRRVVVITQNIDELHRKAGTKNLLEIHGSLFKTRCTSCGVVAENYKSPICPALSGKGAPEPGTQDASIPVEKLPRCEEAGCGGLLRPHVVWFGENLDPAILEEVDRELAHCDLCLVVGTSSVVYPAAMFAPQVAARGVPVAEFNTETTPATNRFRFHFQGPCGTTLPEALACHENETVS
miR122 inh – miR-122 inhibition in Huh7 cells; Huh7 miR-122 Renilla luciferase sensor, 48 h; neutral wells = 0, positive control = 100; actives 0.3% (n = 340,000); activation (reporter increase), % at 12.5 µM;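 active = mean replicate activation score at least 90 and every replicate individually at or above 90; inconclusive = only one of the two criteria met; inactive = neither criterion met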;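 also: higher luciferase means less miR-122 activity so hits act as miR-122 inhibitors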
E-sel inducer – E-selectin induction on HUVECs; actives 0.37% (n = 260,000); activation, % at 7.58 µM; HUVEC E-selectin immunofluorescence imaging; normalized: neutral wells 0, TNF-alpha wells 100; P16581;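 active = mean E-selectin-positive cell signal at least 10% of the positive control, reached in at least 60% of replicates, without over 20% cell loss; inconclusive = no rule given, readout overlaps actives, possibly toxicity-flagged; inactive = the rest, including those meeting only one limit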
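Read-out: % PE-positive cells | Test system: HUVEC | Doses: One compound dose added by pin transfer | Buffer or medium: EGM-2 over gelatin coat | Signal: Immunofluorescence imaging | Benchmarks: TNF-alpha, DMSO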
Hits are given with their value; . = inactive; ? = inconclusive; / = no result given; ! = not confirmed by another sample; [ ] = remark or other dose. A selection: hits, their analogues and other compounds. The true share with any hit is near 2.5%.

SMILES	FGF22 binding	S100A4 MyoIIA	SIRT5 inh	miR122 inh	E-sel inducer
Cc1ccc(S(=O)(=O)N(C)C[C@H]2Oc3c(NC(=O)C4CC4)cccc3C(=O)N([C@H](C)CO)C[C@@H]2C)cc1	.	.	.	.	.
CN1CCN(CCCN(Cc2ccco2)C(=S)Nc2ccc(Cl)cc2)CC1	43	.	.	.	.
C[C@H](O)C#Cc1cnc2c(c1)C(=O)N([C@@H](C)CO)C[C@H](C)[C@H](CN(C)CC1CCCCC1)O2	.	.	.	.	.
CN(c1ccccc1)c1ccc(/C=C(/CCC(=O)O)c2nc3ccccc3s2)cc1[N+](=O)[O-]	.	.	18.0	/	.
CC(=O)Nc1cccc(/C(C)=N/Nc2nc3ccccc3s2)c1	43.1	.	.	/	/
O=S1(=O)N=C(N/N=C/c2ccc(Br)o2)c2ccccc21	43	.	.	.	/
CC(=C/c1ccccc1)/C=N/NC(=O)c1cccs1	.	.	.	.	/
CCOCCCN1CN(Cc2ccco2)CNC1=S	43	.	.	.	.
COc1ccc(C(=O)OCC(=O)Nc2ncc([N+](=O)[O-])s2)cc1OC	.	.	.	/	.
O=C(C[C@@H]1CC[C@@H]2[C@H](COC[C@@H](O)CN2Cc2ccc3c(c2)OCO3)O1)N1CCOCC1	.	.	27.0	.	.
COCC(=O)N1CC[C@H]2[C@H](CO)Nc3ccc(C#Cc4ccc(OC)cc4)cc3[C@H]21	/	.	15.5	/	.
N#C[C@H]1[C@@H](c2ccccc2C2=CCCCC2)[C@@H](CO)N1C(=O)C1CCOCC1	.	.	.	/	.
CN(C)CC(=O)N1CC2(C1)[C@@H](c1ccccc1)[C@H](CO)N2C(=O)C1CC1	/	.	.	/	.
COc1ccc(NC(=O)Nc2ccc3c(c2)C(=O)N([C@H](C)CO)C[C@H](C)[C@@H](CN(C)Cc2ccc(C(F)(F)F)cc2)O3)cc1	.	.	19.0	.	.
CC(=O)Nc1ccc(S(=O)(=O)Nc2nc3ccccc3s2)cc1	/	/	/	.	/
COc1ccc(S(=O)(=O)Nc2cccc3c2O[C@@H](CN(C)Cc2ccc(C(F)(F)F)cc2)[C@H](C)CN([C@H](C)CO)C3=O)cc1	.	.	.	102[16.7 µM]	.
Cc1ccc(S(=O)(=O)NCC[C@H]2CC[C@H](NC(=O)C3CCOCC3)[C@H](CO)O2)cc1	.	.	.	/	.
Clc1ccc(-c2noc(CN(Cc3ccccn3)CC3CCCO3)n2)cc1 (stereo not given)	43.4	.	.	.	/
Cc1ccccc1NC(=S)N(CCc1c(C)[nH]c2ccc(F)cc12)Cc1cccnc1	/	.	.	/	.
O=C(N[C@@H]1CC[C@@H](CCNS(=O)(=O)Cc2ccccc2)O[C@@H]1CO)c1cnccn1	.	.	.	.	.
CCN(C[C@H]1N[C@@](Cc2ccccc2)(C(=O)OC)[C@H]2C(=O)N(C)C(=O)[C@@H]12)C(=O)Nc1ccc(C(F)(F)F)cc1	.	.	28	.	.
O=C(NCc1ccccc1)[C@]1(Cc2ccccc2)N=C(c2ccc(OCCCO)cc2)O[C@@H]1c1ccccc1	.	.	.	/	/
CN1CCN(C(=O)C[C@H]2C[C@@H]3c4cc(NC(=O)CC5CC5)ccc4O[C@@H]3[C@H](CO)O2)CC1	.	.	.	.	.
COc1ccc(-c2cc3ccccc3cn2)cc1	44	.	.	.	.
CCc1ccc(N2CC(C(=O)OCC(=O)Nc3ccccc3C)CC2=O)cc1 (stereo not given)	.	.	.	/	/
SMILES	FGF22 binding	S100A4 MyoIIA	SIRT5 inh	miR122 inh	E-sel inducer
Cc1ccc(S(=O)(=O)N[C@H]2CC[C@@H](CCNC(=O)C3CCC3)O[C@H]2CO)cc1	.	.	.	/	.
O=C(C[C@@H]1C[C@H]2c3cc(NC(=O)c4ccc5c(c4)OCO5)ccc3O[C@H]2[C@H](CO)O1)NCc1ccc(Oc2ccccc2)cc1	.	.	22	.	.
CO[C@@H]1CN(C)C(=O)c2cc(NC(=O)Nc3cccc(Cl)c3)ccc2OC[C@H](C)N(C(=O)Nc2c(C)noc2C)C[C@H]1C	/	/	/	.	.
O=C(Nc1ccccc1F)N1CCCCN2[C@H](C1)[C@@H](c1ccc(-c3cccnc3)cc1)[C@@H]2CO	.	.	.	.	.
O=C(O)c1cc(-n2nnnc2SCc2ccccc2F)ccc1Cl	43	.	.	/	.
CCCC#Cc1ccc2c(c1)O[C@@H](CN(C)C(=O)c1ccccc1F)[C@@H](C)CN([C@@H](C)CO)S2(=O)=O	.	.	17	.	.
O=C(O)c1ccccc1NS(=O)(=O)c1ccc(NN=Cc2ccccc2F)c([N+](=O)[O-])c1	.	.	17.3	/	.
CCC(=O)N1C[C@@H]2[C@H](c3ccccc31)[C@@H](CO)N2Cc1cc(F)ccc1F	.	.	.	.	.
CC(=O)N1CCCN(Cc2cn(-c3ccc(C)cc3)nc2-c2ccc(F)cc2)CC1	43	.	.	/	.
Cc1ccc2nc(=O)c(NNc3ccccc3)cnc2c1	.	.	.	/	178
Cc1cc(=O)oc2c(C)c(OC(C)C(=O)NCCCN3CCCC3=O)ccc12 (stereo not given)	.	.	25.6	.	.
C[C@@H]1CN([C@H](C)CO)S(=O)(=O)c2ccc(C#CC3CC3)cc2O[C@@H]1CN(C)C(=O)c1cnccn1	.	.	.	.	.
C[C@@H]1CN([C@@H](C)CO)C(=O)c2cc(NC(=O)CCC(F)(F)F)ccc2O[C@@H](C)CCCCO[C@H]1CN(C)C(=O)c1ccccc1	.	.	.	.	.
CS(=O)(=O)N1CCN(c2ccc(NC(=S)NC(=O)c3cccs3)cc2)CC1	44	.	.	/	/
COc1cc(/C=N/NC(=O)c2ccc(O)cc2)ccc1Oc1ccc([N+](=O)[O-])cn1	44	.	.	/	/
O=C(c1ccc2c(c1)OCO2)N1CC(=O)N2[C@H](CO)[C@@H](c3ccc(C#CC4CCCC4)cc3)[C@H]2C1	/	.	.	/	.
Cc1cccc(CSCC(=O)NCc2ccc(S(N)(=O)=O)cc2)c1	.	.	15.2	.	.
C[C@@H](O)C#Cc1ccc([C@@H]2[C@@H](CO)N3CCCCN(S(=O)(=O)Cc4ccccc4)C[C@H]23)cc1	.	.	.	.	.
CCCn1nc(Oc2nc(NCC)nc(NCC)n2)ccc1=O	/	/	/	.	/
Cc1noc(C)c1S(=O)(=O)Nc1ccc2c(c1)C(=O)N([C@H](C)CO)C[C@@H](C)[C@H](CN(C)Cc1ccccc1)OCCCC[C@H](C)O2	.	.	.	.	.
O=C(NCc1ccc(F)cc1)c1cc(C2CCCCN2C(=O)CCCc2ccccc2)on1 (stereo not given)	.	.	/	.	83
COc1ccc(-n2c(CNC(=O)COc3ccc(Cl)cc3Cl)n[nH]c2=S)cc1	43	.	.	/	.
O=C(NC[C@@H]1[C@H](c2ccccc2)[C@H](CO)N1Cc1ccccn1)C1CCCC1	/	/	/	.	.
COC(=O)C1=C(C)N(Cc2ccccc2)C(=NCc2ccccc2)N[C@H]1c1cccc(F)c1	45	.	.	/	.
C[C@H](CO)N1C[C@H](C)[C@H](CN(C)S(C)(=O)=O)Oc2ccc(NC(=O)Nc3ccc(C(F)(F)F)cc3)cc2C1=O	.	.	.	.	/
Nc1nnc(SCc2nnc(-c3ccccc3)o2)s1	.	.	.	/	523
